From ChEMBL document CHEMBL1128182, “Synthesis of substituted 1-norbornylamines with antiviral activity” (J Med Chem, 1995)
≈ marks a conversion by molar mass, not a printed value.

What was measured:
[1] = Minimum toxic concentration against influenza A virus, in MDCK cells from dog kidney; format: ADME, cell-based, Canis lupus familiaris; settings: read-out: MTC50
Summary of the method: (§1)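 MDCK dog kidney cells infected with influenza A. MIC50 is the lowest concentration giving a 50% drop in virus yield. MTC50 is the lowest concentration toxic to 50% of cells. Selectivity index is MTC50 divided by MIC50, in µg/mL terms. Amantadine hydrochloride served as the reference.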

MDCK = assay: Minimum inhibitory concentration against influenza A virus, in MDCK cells from dog kidney; format: functional; settings: Canis lupus familiaris; summary of the method: as §1
[2] = Minimum toxic concentration against African swine fever virus, in vero monkey kidney cells; format: ADME, cell-based; settings: chlorocebus sabaeus, read-out: MTC50
[3] = Minimum toxic concentration against herpes simplex virus 2, in vero monkey kidney cells; format: ADME, cell-based; settings: chlorocebus sabaeus, read-out: MTC50
Vero [4] = assay: Minimum inhibitory concentration against African swine fever virus, in vero monkey kidney cells; format: functional; settings: Chlorocebus sabaeus
Vero [5] = assay: Minimum inhibitory concentration against herpes simplex virus 2, in vero monkey kidney cells; format: functional; settings: Chlorocebus sabaeus
[6] = […] against African Swine Fever Virus; format: functional
[7] = Ratio of MIC50 to MTC50 against HSV-2; format: functional

| SMILES | MCC [1] | MIC50 (MDCK) | MCC [2] | MCC [3] | MIC50 (Vero [4]) | MIC50 (Vero [5]) | Selectivity index [6] | Selectivity index [7] |
| --- | --- | --- | --- | --- | --- | --- | --- | --- |
| CCNC12CCC(C1)C(C)C2(C)C (stereo not drawn) | 100 µg/mL | < 10 µg/mL | 300 µg/mL | 300 µg/mL | 25 µg/mL (≈ 138 µM) | 25 µg/mL (≈ 138 µM) | 12 | 12 |
| CC1C2CCC(N)(C2)C1(C)C (stereo not drawn) | 50 µg/mL | 5 µg/mL (≈ 32.6 µM) | 200 µg/mL | 200 µg/mL | 25 µg/mL (≈ 163 µM) | 25 µg/mL (≈ 163 µM) | 8 | 8 |
| Cl.NC12CC3CC(CC(C3)C1)C2 [AMANTADINE HYDROCHLORIDE] | 300 µg/mL | 0.5 µg/mL | – | – | – | – | – | – |
| C=C1C2(NCC)CCC(C2)C1(C)C (stereo not drawn) | 200 µg/mL | 5 µg/mL (≈ 27.9 µM) | 300 µg/mL | 300 µg/mL | 100 µg/mL (≈ 558 µM) | 300 µg/mL (≈ 1670 µM) | 3 | 1 |
| CCNC12CCC(C1)C(C)(C)C2C (stereo not drawn) | 100 µg/mL | 0.1 µg/mL (≈ 0.552 µM) | 300 µg/mL | 300 µg/mL | 30 µg/mL (≈ 165 µM) | 75 µg/mL (≈ 414 µM) | 10 | 4 |
| CC1C2(N)CCC(C2)C1(C)C (stereo not drawn) | – | – | 300 µg/mL | 300 µg/mL | 30 µg/mL (≈ 196 µM) | 50 µg/mL (≈ 326 µM) | 10 | 6 |
| C=C1C2CCC(NCC)(C2)C1(C)C (stereo not drawn) | 100 µg/mL | 0.1 µg/mL (≈ 0.558 µM) | 400 µg/mL | 400 µg/mL | 30 µg/mL (≈ 167 µM) | 100 µg/mL (≈ 558 µM) | 13 | 4 |
